Screening data (PubChem)
MrgX1 PAM: positive allosteric modulators of MrgX1, primary screen, HEK293 cells, Fluo-4 calcium flux; AID 588675, 2011; B-score at 10 µM; actives 0.63% (n = 310,000); FDSS; active compounds read high;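 active means plate-corrected calcium response at least 3 library SD above typical, normal starting fluorescence, not activating the receptor alone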;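 further: compound read alongside a low EC10 to EC30 dose of BAM8-22 agonist; peak minus trough fluorescence over baseline measured at the second addition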
Target sequence (Q96LB2 whole entry, looked up): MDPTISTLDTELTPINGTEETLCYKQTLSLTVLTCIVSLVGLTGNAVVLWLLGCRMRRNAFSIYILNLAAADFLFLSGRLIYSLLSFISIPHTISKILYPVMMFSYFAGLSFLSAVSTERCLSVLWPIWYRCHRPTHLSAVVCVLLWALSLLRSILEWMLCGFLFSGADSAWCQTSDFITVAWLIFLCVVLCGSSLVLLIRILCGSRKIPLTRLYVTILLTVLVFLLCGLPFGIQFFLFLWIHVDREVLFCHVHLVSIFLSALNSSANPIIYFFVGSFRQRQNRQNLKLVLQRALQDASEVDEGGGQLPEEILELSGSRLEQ
MrgX1 antag: antagonists of human MrgX1 receptor, primary screen, HEK293 cells, Fluo-4 calcium flux; B-score at 10 µM; AID 588676, 2011; BAM8-22 antagonism; active compounds read low; actives 1.3% (n = 310,000);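 active means calcium-response B-score plate-corrected more than 3 library SD below zero, starting fluorescence within 5 deviations, no agonist response on first addition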;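 further: peak minus trough fluorescence over baseline after final BAM8-22 challenge near maximal dose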
RGS4 block: RGS4 inhibitors, primary screen, cell-based, HEK293 M3R inducible RGS4, calcium flux; Regulator of G-protein signaling 4 (Homo sapiens), P49798; Fluo-4 calcium flux; active compounds read high; triggered by carbachol at its EC20; B-score at 10 µM; actives 0.45% (n = 310,000);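 active means B-score, a plate-corrected calcium signal, over three deviations above library mean, with baseline fluorescence within five deviations of library mean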;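 further: RGS4 expression induced by doxycycline in cells with stable M3 receptor; B-score is computed from the integrated fluorescence ratio over baseline after carbachol; higher B-score means a larger calcium signal and so more RGS4 inhibition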
RGS4 act: RGS4 potentiators or activators, primary screen, cell-based, HEK293 M3R inducible RGS4, calcium flux | carbachol calcium flux Fluo4; active compounds read low | B-score at 10 µM | actives 0.92% (n = 310,000);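 active means B-score of the integrated calcium signal more than 4 SD below the library mean, with starting fluorescence not abnormally high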;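 further: negative B-score means reduced calcium response which marks RGS4 activation or potentiation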
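Also added: carbachol at ECmax as muscarinic agonist stimulus; Assay system: HEK293 cells with stable M3R and inducible RGS4; Timing: overnight RGS4 induction, 30 min dye load 37 °C, 20 min compound RT; Measured by: Fluo4-AM (2 µM) calcium-flux fluorescence, kinetic read.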
MrgX1 agonist: agonists of human MrgX1 receptor, primary screen, HEK293 cells, Fluo-4 calcium flux. Fluo-4 calcium fluorescence, agonist mode; active compounds read high. actives 0.44% (n = 310,000). AID 588627, 2011. Mas-related G-protein coupled receptor member X1 (Homo sapiens), Q96LB2. B-score at 10 µM;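 active means calcium response B-score plate-corrected fluorescence ratio at least 3 library SD, with starting fluorescence B-score inside 5 SD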
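Material – MrgX1-expressing HEK293 cells · Input – 15,000 cells seeded per well · Dosing – compound as first of three additions · Times – overnight seeding, then 1 h dark dye loading · Measured by – kinetic Fluo-4 NW fluorescence of intracellular calcium · Read-out – B-scored fluorescence response ratio · Benchmarks – positive and negative control wells on each plate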
RGS4 block valid: enhanced carbachol calcium response, M3R/RGS4 cells, RGS4 inhibitor project, cell-based, validation screen, HEK293 M3R/RGS4, calcium flux; carbachol calcium Fluo-4 fluorescence; carbachol added at its EC20; 0 = buffer wells, 100 = carbachol control; shares compounds with RGS4 block; calcium response, % at 10 µM; actives 65% (n = 1,700);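 active means duplicate-averaged calcium response above the buffer-only control mean plus 5 SD of those controls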;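 further: integrated fluorescence ratio F max minus min over baseline F0; higher response in RGS4-induced cells means RGS4 inhibition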
RGS4 uninduced: carbachol calcium response in non-induced M3R cells, confirmation, counter-screen for RGS4 inhibitor project, cell-based, HEK293 M3R; shares compounds with RGS4 block; carbachol calcium Fluo-4; submaximal (EC20) carbachol stimulus; buffer wells 0%, carbachol control wells 100%; activity (percent), % at 10 µM; actives 20% (n = 1,900); AID 493000, 2010; call rule not given here;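 further: RGS4 induction absent so cells express M3R without RGS4; higher means more calcium signal and flags a non-specific hit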
M3R basal Ca ctr: second counter-screen for RGS4 inhibitors: non-induced cells without carbachol; shares compounds with RGS4 block; HEK293 M3R/RGS4 non-induced, Fluo-4 calcium, no carbachol; normalised: buffer wells 0%, carbachol wells 100%; calcium response (agonist-mode artifact), % at 10 µM; actives 22% (n = 1,900); AID 493001;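 active means duplicate-averaged calcium rise in uninduced cells above buffer wells' mean plus 5 SD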
An asterisk follows results filed as active; i = inactive; . = no result shown. This is a sample that favours compounds with a hit; in the whole collection about 3.5% have one here.

SMILES	MrgX1 PAM	MrgX1 antag	RGS4 block	RGS4 act	MrgX1 agonist	RGS4 block valid	RGS4 uninduced	M3R basal Ca ctr
Cc1cc(C)cc(N2C(=O)NC(=O)/C(=C/c3cccn3-c3ccc(Cl)cc3)C2=O)c1	i	i	i	i	i	i	i	i
COc1ccc(CN2C(=O)NC(=O)/C(=C\c3ccco3)C2=O)cc1	i	i	i	i	i	.	.	.
C/C1=C\[C@@H](C)C/C=C/[C@H]2[C@@H]3O[C@]3(C)[C@@H](C)[C@H]3[C@H](Cc4c[nH]c5ccccc45)NC(=O)[C@]32C(=O)/C=C/C(=O)[C@@H]1O	10.7*	i	11.4*	i	i	46.5%*	i	17.5%*
CC1=CC2/C=C(\C)CCC(O)C(O)/C=C/C(=O)C23C(=O)NC(CC(C)C)C3C1C (configuration not stated)	i	i	i	i	i	.	.	.
CCn1c(O)c(C=NCCN2CCOCC2)c(=O)[nH]c1=S	i	i	i	i	i	.	.	.
Cc1ccc(N2C(=O)NC(=O)/C(=C\C=C\c3ccco3)C2=O)cc1C	i	i	22.4*	i	i	28.0%*	31.5%*	39.5%*
C=C1[C@@H](OC(C)=O)[C@]23C[C@@H]1[C@@H](OC(C)=O)CC2[C@]12C4C[C@H]3[C@H]1N(CC)C[C@]4(C)CC[C@@H]2O (some centres not stated)	i	i	i	i	i	.	.	.
C=CCN1C(=O)NC(=O)/C(=C/C=C/c2ccccc2)C1=O	.	.	5.35*	i	.	25.5%*	i	18.5%*
COC(=O)C1=C(c2cccc(OC)c2OC)C[C@@H]2CC[C@H]1N2C(=O)NCc1cccc2ccccc12	i	i	i	i	i	.	.	.
CC(C)CN(CC(C)C)c1ccc(C=C2C(=O)NC(=S)NC2=O)cc1[N+](=O)[O-]	i	i	i	i	i	.	.	.
C/C(=N\N1CCCCCC1)c1c(O)n(-c2ccc(C)cc2)c(=O)[nH]c1=O	i	i	i	i	i	.	.	.
CN(C)c1ccc(/C=C/[N+](=O)[O-])cc1	i	i	19.2*	i	i	54.0%*	i	75.5%*
Cc1ccc2c(c1)=NC(=O)/C(=C/c1c(O)[nH]c(=O)[nH]c1=O)C=2	i	i	i	i	i	.	i	i
CC(=O)OC1=CC[C@H]2[C@@H]3CC[C@H]4C[C@H](OC(C)=O)[C@@H](OC(C)=O)C[C@]4(C)[C@H]3CC[C@]12C	i	i	.	.	i	.	.	.
Cc1ccc(/C=C2/C(=O)NC(=O)N(CCc3ccc(F)cc3)C2=O)o1	i	i	i	i	i	i	i	i
COC(=O)C1=C(c2ccc(S(C)(=O)=O)cc2)C[C@@H]2CC[C@H]1N2C(=O)NC(C)C	i	i	i	i	i	.	.	.
C=CCN1C(=O)/C(=C/c2ccc(Br)s2)C(=O)NC1=S	i	-5.62*	10.8*	i	i	5.0%*	i	i
CCOP(=O)(/C=C(\Cl)c1ccccc1)C(O)c1ccc(F)cc1 (configuration not stated)	i	i	i	i	i	.	.	.
